Test results taken from ChEMBL document CHEMBL1649127, “In vivo and in vitro efficacy of amodiaquine monotherapy for treatment of infection by chloroquine-resistant Plasmodium vivax” (Antimicrob Agents Chemother, 2009).

Assays:
[1] = system: Plasmodium vivax; experiment: Antimalarial activity against chloroquine-resistant Plasmodium vivax by Giemsa staining; type: functional, organism-based
In short: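 Ex vivo P. vivax isolates came from clinic outpatients with parasitemia >5,000 μl−1 and were tested with a modified WHO microtest. Incubation ran until the drug-free control reached ≥40% schizonts. Giemsa-stained thick smears from each well were read for schizonts per 200 asexual parasites and normalized to control. IC50 was derived by nonlinear regression.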

[2] = system: Plasmodium vivax; experiment: Antimalarial activity against chloroquine-Resistant Plasmodium vivax infected in human assessed as parasite recurrence rate at total dose of 30 mg/kg administered as three daily doses measured on day 28 post dose; type: functional
In short: (§1)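 Oral amodiaquine 30 mg base/kg total, given as three daily doses. For children, the tablet was crushed and given as a suspension in water. Primaquine […] for 14 days was withheld until day 28 if there was no G6PD deficiency.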

[3] = system: Homo sapiens; experiment: Toxicity in human infected with chloroquine-Resistant Plasmodium vivax assessed as occurrence of nausea at total dose of 30 mg/kg administered as three daily doses; type: organism-based; set-up: dose 30 mg/kg; conditions: in vivo; in short: as §1
[4] = system: Plasmodium vivax; experiment: Antimalarial activity against chloroquine-resistant Plasmodium vivax infected in human assessed as clearance of peripheral parasitemia at total dose of 30 mg/kg administered as three daily doses measured 48 hrs post dose; type: functional; in short: as §1
[5] = system: Homo sapiens; experiment: Toxicity in patient infected with chloroquine-resistant Plasmodium vivax assessed as occurrence of anemia at total dose of 30 mg/kg administered as three daily doses measured 7 days post dose; type: organism-based; set-up: dose 30 mg/kg; conditions: in vivo, 168 h
In short: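 Patients received oral amodiaquine 30 mg base/kg split over three daily doses, with 60-min observation after each dose. Children were given crushed tablet in water. Anemia was defined as hemoglobin <10 g/dl. Primaquine was deferred to day 28.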

[6] = system: Homo sapiens; experiment: Toxicity in patient infected with chloroquine-resistant Plasmodium vivax assessed as occurrence of anemia at total dose of 30 mg/kg administered as three daily doses measured 28 days post dose; conditions: in vivo, 672 h
[7] = system: Homo sapiens; experiment: Toxicity in patient infected with chloroquine-resistant Plasmodium vivax assessed as occurrence of vomiting at total dose of 30 mg/kg administered as three daily doses measured […]; type: organism-based; set-up: dose 30 mg/kg; conditions: in vivo
In short: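 Three daily oral doses of amodiaquine, 30 mg base/kg total, were given under observation for 60 min. Patients who vomited were withdrawn and retreated with oral quinine. Children received crushed tablet suspended in water.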

[8] = system: Plasmodium vivax; experiment: Antimalarial activity against chloroquine-resistant Plasmodium vivax infected in human assessed as clearance of peripheral parasitemia at total dose of 30 mg/kg administered as three daily doses measured within 24 hrs post dose; type: functional; in short: as §1

## OC(c1cc(C(F)(F)F)nc2c(C(F)(F)F)cccc12)C1CCCCN1 (stereo not drawn) [MEFLOQUINE]
[1]
  IC50: 8.2 nM

## C[C@H]1[C@H](OC(=O)CCC(=O)O)O[C@@H]2O[C@@]3(C)CC[C@H]4[C@H](C)CC[C@@H]1[C@@]24OO3 [ARTESUNATE]
[1]
  IC50: 1.29 nM

## CCN(CC)Cc1cc(Nc2ccnc3cc(Cl)ccc23)ccc1O.Cl
[2]
  Activity: 22.8%
[1]
  IC50: 11.3 nM
[3]
  Activity: 4.5%
[4]
  Activity: 91%
[5]
  Activity: 30%
[6]
  Activity: Non-toxic
[7]
  Activity: 4.6%
[8]
  Activity: 52%

## Clc1ccc2c(N3CCN(CCCN4CCN(c5ccnc6cc(Cl)ccc56)CC4)CC3)ccnc2c1 [PIPERAQUINE]
[1]
  IC50: 17.5 nM

## CCN(CC)CCCC(C)Nc1ccnc2cc(Cl)ccc12 (stereo not drawn) [CHLOROQUINE]
[1]
  IC50: 52.7 nM

## CCCCN(CCCC)CC(O)c1cc(Cl)cc2c1-c1ccc(Cl)cc1/C2=C/c1ccc(Cl)cc1 (stereo not drawn) [LUMEFANTRINE]
[1]
  IC50: 16 nM
